The record followed here is ChEMBL document CHEMBL1131531, “cycloSal-2',3'-dideoxy-2',3'-didehydrothymidine monophosphate (cycloSal-d4TMP): synthesis and antiviral evaluation of a new d4TMP delivery system” (J Med Chem, 1998).

The structures appear in SMILES notation. Bounds are passed on as bounds.

The test system of data set [1] is CCRF-CEM. Nature of the data set: Antiviral activity was measured on HIV-1 in wild-type CEM/O cells. Format: functional, cell-based, Homo sapiens.
For data set [2], the system named is CCRF-CEM. Nature of the data set: The cytotoxicity was measured on wild type CEM/O cells. In kind it is functional. To be noted: Homo sapiens.
Data set [3] has as its system CCRF-CEM. Nature of the data set: Antiviral activity was measured on HIV-2 in wild-type CEM/O cells. In kind it is functional, cell-based, Homo sapiens.
Data set [4] has as its system CCRF-CEM. Nature of the data set: Antiviral activity was measured on HIV-1 in wild-type CEM/O cells for S configuration. In kind it is functional, cell-based. The following applies: Homo sapiens.
The subject of data set [5] is CCRF-CEM. Kind of data set: Antiviral activity was measured on HIV-2 in wild-type CEM/O cells for R configuration. Format: functional, cell-based. The following applies: Homo sapiens.
Data set [6] is described as follows: Half-life period was measured in 30 mM sodium borate buffer at pH 8.9 at 37 degree C. In kind it is ADME.
Data set [7] can be described thus: Half-life period was measured in 30 mM sodium phosphate buffer at pH 7.3 at 37 degree C. Format: ADME.
Data set [8] relates to CCRF-CEM. Nature of the data set: The cytotoxicity was measured on wild type CEM/O cells for R configuration. Format: functional. The following applies: Homo sapiens.
In data set [9] the test system is CCRF-CEM. Nature of the data set: Antiviral activity was measured on HIV-2 in mutant thymidine kinase-deficient CEM/TK- cells for R configuration. Format: functional, cell-based. To be noted: Homo sapiens.
Data set [10] in a line: Half-life period was measured in RPMI-1640 culture medium at 37 degree C with 10% heat-inactivated fetal calf serum.. Format: ADME. To be noted: cattle.
Data set [11] relates to CCRF-CEM. Kind of data set: Antiviral activity was measured on HIV-2 in wild-type CEM/O cells for S configuration. In kind it is functional, cell-based. To be noted: Homo sapiens.
Data set [12] relates to CCRF-CEM. Nature of the data set: Antiviral activity was measured on HIV-1 in wild-type CEM/O cells for R configuration. Format: functional, cell-based. The following applies: Homo sapiens.
The subject of data set [13] is CCRF-CEM. Kind of data set: (§1) Antiviral activity was measured on HIV-2 in mutant thymidine kinase-deficient CEM/TK- cells. Format: functional, cell-based. The following applies: Homo sapiens.
Data set [14] is described as follows: Partition coefficient was measured. Format: ADME. The following applies: octanol/water. An outline of the steps:
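Compound dissolved in 1-octanol and mixed with equal volume of phosphate buffer (10 mmol, pH 6.8). Vortexed 10 min, phases separated by centrifugation. Each phase analysed by reversed-phase HPLC (UV 265 nm). Pa taken as the quotient of peak areas.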

Data set [15] in a line: Half-life period was measured in RPMI-1640 culture medium at 37 degree C without FCS. To be noted: RPMI-1640 culture medium without FCS. In kind it is ADME.
Data set [16] can be described thus: Half-life period was measured in 30 mM TRIS buffer at pH 6.9 at 37 degree C. Format: ADME.
Data set [17] concerns CCRF-CEM. Kind of data set: The cytotoxicity was measured on wild type CEM/O cells for S configuration. Format: functional. The following applies: Homo sapiens.
Data set [18] deals with CCRF-CEM. Kind of data set: Antiviral activity was measured on HIV-2 in mutant thymidine kinase-deficient CEM/TK- cells for S configuration. Format: functional, cell-based. To be noted: Homo sapiens.
In data set [19] the test system is CCRF-CEM. Described as §1. Format: functional, cell-based. The following applies: Homo sapiens. In short, it runs like this:
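CEM/O or TK-deficient CEM/TK- cells at 4 × 10⁵ cells/mL infected with HIV-1 (HTLV-IIIB) or HIV-2 (LAV 2) at ~100 CCID50/mL. Infected suspension mixed 1:1 with serial compound dilutions. Giant cell formation scored microscopically after 4 days.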
The source holds these as a separate data set.

Data set [20] concerns MT4. Nature of the data set: Antiviral activity was measured on HIV-1 in MT-4 cells. The following applies: Homo sapiens. In kind it is functional, cell-based.
The subject of data set [21] is MT4. Kind of data set: Antiviral activity was measured on HIV-2 in MT-4 cells. In kind it is functional, cell-based. The following applies: Homo sapiens.
The subject of data set [22] is MT4. Nature of the data set: Antiviral activity was measured on HIV-2 in MT-4 cells for R configuration. In kind it is functional, cell-based. The following applies: Homo sapiens.
The test system of data set [23] is MT4. Kind of data set: Antiviral activity was measured on HIV-1 in MT-4 cells for R configuration. Format: functional, cell-based. To be noted: Homo sapiens.
Data set [24] relates to CCRF-CEM. Kind of data set: The cytotoxicity was measured on wild type CEM/O cells. In kind it is functional. The following applies: Homo sapiens.

For `COc1ccc(O)c(CO)c1`, the 50% effective concentration (EC50) in the data set with CCRF-CEM [1] (Homo sapiens, CCRF-CEM) was over 250000 nM; with CCRF-CEM [3] (Homo sapiens, CCRF-CEM) it was over 250000 nM. Moreover, the CC50 in the data set on CCRF-CEM [2] worked out at 158000 nM.

`COc1cccc2c1OP(=O)(OCC1C=CC(n3cc(C)c(=O)[nH]c3=O)O1)OC2` (stereo unspecified): the half-maximal effective concentration (EC50) in the data set with CCRF-CEM [4] was 470 nM; in the data set with CCRF-CEM [5], 170 nM; in the data set with CCRF-CEM [9], 120 nM; with CCRF-CEM [11] it was 1030 nM; with CCRF-CEM [1] (Homo sapiens, CCRF-CEM), 170 nM; with CCRF-CEM [12] it was 140 nM. The EC50 in the data set on CCRF-CEM [13] came out at 170 nM; in the data set on CCRF-CEM [18] it was 9670 nM; with CCRF-CEM [3] (Homo sapiens, CCRF-CEM), 420 nM. The half-life in [6] is 0.4 h; in [7], 1.4 h; in data set [10], 2 h; in data set [15] it was 3.2 h; in [16], 9.5 h. The figures for the CC50 with CCRF-CEM [8], in the data set on CCRF-CEM [17] and in the data set with CCRF-CEM [2] were 38000 nM, 84000 nM and 35000 nM, respectively. In [14], this compound had a Pa of 1.4.

`Cc1cn(C2C=CC(COP3(=O)OCc4cc(Cl)ccc4O3)O2)c(=O)[nH]c1=O` (stereo unspecified): the EC50 stood at 2670 nM in the data set with CCRF-CEM [19]; 31 nM in the data set with MT4 [20]; 38 nM with MT4 [21]; 1400 nM in the data set on CCRF-CEM [3] (Homo sapiens, CCRF-CEM). This compound also came in with a Pa in [14] of 7.6. Further, the CC50 in the data set with CCRF-CEM [2] is 49000 nM.

Regarding `OCc1ccccc1O` [SALICYL ALCOHOL], the EC50 is over 250000 nM in the data set with CCRF-CEM [1] (Homo sapiens, CCRF-CEM) and over 250000 nM in the data set on CCRF-CEM [3] (Homo sapiens, CCRF-CEM). In addition, the CC50 in the data set on CCRF-CEM [2] was over 250000 nM.

As for `Cc1cn([C@H]2C[C@H](N=[N+]=[N-])[C@@H](CO)O2)c(=O)[nH]c1=O` [ZIDOVUDINE], the EC50 was 7 nM in the data set with CCRF-CEM [1] (Homo sapiens, CCRF-CEM) and over 100000 nM in the data set with CCRF-CEM [13]. For the same compound, the CC50 with CCRF-CEM [2] is over 100000 nM.

For `Cc1cn([C@H]2C=C[C@@H](COP3(=O)OCc4cc([N+](=O)[O-])ccc4O3)O2)c(=O)[nH]c1=O` (stereo partly specified), the EC50 in the data set on CCRF-CEM [19] came to 40000 nM; with CCRF-CEM [1] (Homo sapiens, CCRF-CEM), 290 nM; in the data set with CCRF-CEM [3] (Homo sapiens, CCRF-CEM) it was 400 nM. In addition, the Pa in data set [14] stood at 1.5. The same compound displayed a CC50 in the data set with CCRF-CEM [2] of 75000 nM.

With `COc1ccc2c(c1)COP(=O)(OC[C@@H]1C=C[C@H](n3cc(C)c(=O)[nH]c3=O)O1)O2` (stereo partly specified), the half-life in data set [6] is 1.07 h; in data set [7], 7.2 h; in data set [10], 4.3 h; in [15], 7.2 h; in [16], 28.3 h. Further, the EC50 in the data set on CCRF-CEM [1] (Homo sapiens, CCRF-CEM) was 180 nM; in the data set on CCRF-CEM [13] it was 800 nM; in the data set on CCRF-CEM [3] (Homo sapiens, CCRF-CEM) it was 700 nM. In [14], this compound had a Pa of 2.3. For the same compound, the midpoint of cytotoxicity in the data set with CCRF-CEM [2], the CC50, lay at 39000 nM.

In turn, `Cc1cn([C@H]2C=C[C@@H](COP3(=O)OCc4ccccc4O3)O2)c(=O)[nH]c1=O` (stereo partly specified) yielded a Pa in data set [14] of 1.9.

Turning to `Cc1cccc2c1OP(=O)(OC[C@@H]1C=C[C@H](n3cc(C)c(=O)[nH]c3=O)O1)OC2` (stereo partly specified), the EC50 came out at 28 nM in the data set on MT4 [20]; 420 nM with CCRF-CEM [4]; 67 nM in the data set on CCRF-CEM [5]; 11 nM with MT4 [22]; 63 nM in the data set with CCRF-CEM [9]; 1100 nM in the data set on CCRF-CEM [11]. Further, the concentration giving a half-maximal response (EC50) in the data set on CCRF-CEM [1] (Homo sapiens, CCRF-CEM) worked out at 87 nM; in the data set with CCRF-CEM [12], 80 nM; in the data set on MT4 [21], 33 nM; with CCRF-CEM [13], 93 nM; with MT4 [23] it was 12 nM; in the data set with CCRF-CEM [18] it was 700 nM. This compound also returned an EC50 in the data set with CCRF-CEM [3] (Homo sapiens, CCRF-CEM) of 120 nM. Also, the half-life in data set [6] is 1.5 h; in [7] it was 10.2 h; in [10] it was 9.1 h; in [15], 16 h; in data set [16], 68.5 h. Besides, the results for the CC50 in the data set on CCRF-CEM [8], in the data set with CCRF-CEM [17] and with CCRF-CEM [2] were 11000 nM, 76000 nM and 21000 nM, respectively. This compound registered a Pa in data set [14] of 5.1.

On to `Cc1cccc(CO)c1O`, for which the EC50 was over 250000 nM in the data set with CCRF-CEM [1] (Homo sapiens, CCRF-CEM) and over 250000 nM in the data set with CCRF-CEM [3] (Homo sapiens, CCRF-CEM). For the same compound, in the data set with CCRF-CEM [2], the CC50 is over 250000 nM.

`Cc1cc(C)c2c(c1)COP(=O)(OCC1C=CC(n3cc(C)c(=O)[nH]c3=O)O1)O2` (stereo unspecified): the Pa in data set [14] is 15.3.

In data set [14], `Cc1ccc2c(c1)COP(=O)(OC[C@@H]1C=C[C@H](n3cc(C)c(=O)[nH]c3=O)O1)O2` (stereo partly specified) had a Pa of 5.4.

For the compound `Cc1cn([C@H]2C=C[C@@H](CO)O2)c(=O)[nH]c1=O` [STAVUDINE], the EC50 in the data set on MT4 [20] was determined as 18 nM; with CCRF-CEM [1] (Homo sapiens, CCRF-CEM), 180 nM; in the data set with CCRF-CEM [1] (ccrf-cem), 180 nM; in the data set on MT4 [21], 22 nM; in the data set with CCRF-CEM [13], 15000 nM; in the data set on CCRF-CEM [3] (Homo sapiens, CCRF-CEM), 260 nM. This compound yielded an EC50 in the data set with CCRF-CEM [3] (ccrf-cem) of 260 nM. The CC50 in the data set with CCRF-CEM [24] and in the data set on CCRF-CEM [2] was 56000 nM in each case. Also, the Pa in [14] came out at 0.15.

One may read the EC50 as the concentration that produces a half-maximal response. A high value points to a less potent agent. Broadly, the CC50 is the concentration giving 50% cytotoxicity. A lower CC50 goes with harm at low concentration. Usually half-life stands for the time needed for the level to fall by half in the phase considered. The low end stands for fast loss, the high end for slow loss.
